According to ChEMBL document CHEMBL5625186, “Synthesis, cytotoxicity, antioxidant activity and molecular modeling of new NSAIDs-EBS derivatives” (Eur J Med Chem, 2023):
Active and inactive are the calls of the source. The rule behind the calls is not given here.

Assays:
[1] = test system: BGC-823; test: Cytotoxicity against human BGC-823 cells measured after 24 to 72 hrs by MTT assay; type: functional, cell-based
Summary of the method: (§1)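 Cells were grown in RPMI 1640 with 10% FBS and penicillin/streptomycin at 37 °C, 5% CO2. They were seeded at 1×10^4 cells/well and allowed to attach for 24 h. Compounds at various concentrations were then applied for 24, 48 or 72 h (DMSO below 1.25%). MTT (5.0 mg/mL) was added 3 h before the end, formazan was dissolved in DMSO and OD was read at 570 nm. Doxorubicin served as reference. Data are mean ± SD, n=3.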

[2] = test system: SW480; test: Cytotoxicity against human SW480 cells measured after 24 to 72 hrs by MTT assay; type: functional, cell-based; summary of the method: as §1
[3] = test system: MCF7; test: Cytotoxicity against human MCF7 cells measured after 24 to 72 hrs by MTT assay; type: functional, cell-based; summary of the method: as §1
[4] = test system: HeLa; test: Cytotoxicity against human HeLa cells measured after 24 to 72 hrs by MTT assay; type: functional, cell-based; summary of the method: as §1
[5] = test system: A549; test: Cytotoxicity against human A549 cells measured after 24 to 72 hrs by MTT assay; type: functional, cell-based; summary of the method: as §1
[6] = Antioxidant activity assessed as DPPH radical scavenging activity incubated for 30 mins under dark condition relative to control; type: functional; parameters: concentration or dose not given beside the values
Summary of the method: (§2)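 Compounds at a range of concentrations were mixed with DPPH solution and kept 30 min in the dark. Absorbance was read at 517 nm. % activity = [(control A − sample A)/control A] × 100. Vitamin C and ebselen served as positive controls and DMSO as the negative control. Fold is expressed relative to vitamin C (set as 1). Values are mean ± SD of three independent experiments.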

[7] = test system: DNA; test: Induction of bleomycin-dependent DNA (unknown origin) damage assessed as absorbance at 0.1 mg/ml measured after 1 hr; type: nucleic-acid assay
Summary of the method: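 The bleomycin-iron/DNA mixture was incubated at 37 °C for 1 h and stopped with 0.1 M EDTA. Colour was developed with 1% TBA plus 25% HCl at 80 °C for 30 min. After ice cooling, DNA damage was read as the increase in absorbance at 532 nm. L-ascorbic acid served as the positive control.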

[8] = Antioxidant activity assessed as glutathione peroxidase-like activity at 41 mM measured over 3 mins; type: functional
Summary of the method: (§3)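 GPx-like rate measured from GSH/glutathione reductase/NADPH coupling in 50 mM phosphate buffer with 0.1% Triton X-100. The compound was added from a 41 mM solution, and the reaction was started with H2O2 (0.8 mM). A340 was followed for 3 min and expressed as ΔA/min. Values were corrected for the H2O2 + GSH background, and for the compound's own absorbance if coloured. Ebselen (41 mM) served as reference.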

[9] = target: T1, Thioredoxin reductase 1, cytoplasmic (Rattus norvegicus, UniProt O89049); test: Inhibition of rat TrxR1 using DTNB as substrate preincubated for 15 mins followed by substrate addition and measured for 20 mins by colorimetric method
T1 sequence (O89049 whole entry): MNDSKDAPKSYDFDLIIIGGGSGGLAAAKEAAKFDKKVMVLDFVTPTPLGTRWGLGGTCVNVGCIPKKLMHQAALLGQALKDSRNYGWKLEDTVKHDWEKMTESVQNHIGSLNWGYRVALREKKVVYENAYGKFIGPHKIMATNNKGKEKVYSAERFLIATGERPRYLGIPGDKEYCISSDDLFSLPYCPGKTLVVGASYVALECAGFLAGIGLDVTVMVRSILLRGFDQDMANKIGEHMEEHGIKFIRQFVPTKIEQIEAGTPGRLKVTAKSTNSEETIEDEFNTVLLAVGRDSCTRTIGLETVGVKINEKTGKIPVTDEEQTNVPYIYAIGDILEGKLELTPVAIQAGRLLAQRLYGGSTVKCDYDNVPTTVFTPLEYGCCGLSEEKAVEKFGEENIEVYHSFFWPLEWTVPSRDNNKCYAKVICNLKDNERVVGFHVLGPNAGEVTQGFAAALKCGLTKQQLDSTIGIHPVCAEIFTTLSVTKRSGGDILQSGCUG
Summary of the method: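 Rat TrxR1 (5 nM) was used in 100 mM potassium phosphate pH 7.0 with 1 mM EDTA, 0.1 mg/ml BSA and 0.2 mM NADPH. […] DTNB was then added and the A412 increase was monitored for 20 min.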

[10] = Potency index, ratio of test compound to vitamin C antioxidant activity assessed as DPPH radical scavenging activity incubated for 30 mins under dark condition; type: functional; summary of the method: as §2
[11] = Antioxidant activity assessed as glutathione peroxidase-like activity at 41 mM measured over 3 mins relative to ebselen glutathione peroxidase-like activity; type: functional; summary of the method: as §3

Structure (SMILES)	IC50 [1]	IC50 [2]	IC50 [3]	IC50 [4]	IC50 [5]	inhibition [6]	Activity [7]	Activity [8]	EC50 [9]	Ratio [10]	fold change (FC) [11]
COc1cccc2c1C(=O)c1c(O)c3c(c(O)c1C2=O)C[C@@](O)(C(=O)CO)C[C@@H]3O[C@H]1C[C@H](N)[C@H](O)[C@H](C)O1 [DOXORUBICIN]	9.8 µM	12.4 µM	12.8 µM	11.5 µM	9.4 µM	–	–	–	–	–	–
CC(C(=O)NCc1ccc(-n2[se]c3ccccc3c2=O)cc1)c1ccc(-c2ccccc2)c(F)c1 (stereo unspecified)	6.5 µM	8.3 µM	11.3 µM	9.5 µM	12.3 µM	58.2%	57.3	Active	11.2 µM	0.6	–
COc1ccc2cc([C@H](C)C(=O)O)ccc2c1 [NAPROXEN]	> 50 µM	> 50 µM	> 50 µM	> 50 µM	> 50 µM	–	–	–	–	–	–
CC(C(=O)NCCn1[se]c2ccccc2c1=O)c1cccc(C(=O)c2ccccc2)c1 (stereo unspecified)	13.6 µM	14.6 µM	10.3 µM	11.3 µM	15.6 µM	33.3%	87.6	Active	23.6 µM	0.3	–
CC(=O)Oc1ccccc1C(=O)NCc1ccc(-n2[se]c3ccccc3c2=O)cc1	2.4 µM	2.8 µM	1.5 µM	1.7 µM	2.1 µM	57.3%	108	Active	8.8 µM	0.5	< 3
Cc1cccc(Nc2ccccc2C(=O)NCCn2[se]c3ccccc3c2=O)c1C	6.5 µM	7.2 µM	5.3 µM	8.8 µM	5.2 µM	37.4%	72.4	Active	26.6 µM	0.4	–
CCC1(CC)OCCc2c1[nH]c1c(CC(=O)NCc3ccc(-n4[se]c5ccccc5c4=O)cc3)cccc21	9.8 µM	12.3 µM	8.8 µM	12.6 µM	9.8 µM	52.1%	97.4	–	17.1 µM	0.5	–
O=C(NCCn1[se]c2ccccc2c1=O)c1ccccc1Nc1cccc(C(F)(F)F)c1	11.4 µM	9.4 µM	12.6 µM	15.2 µM	12.2 µM	41.7%	77.7	Active	24.8 µM	0.4	–
CC1=C(CC(=O)NCc2ccc(-n3[se]c4ccccc4c3=O)cc2)c2cc(F)ccc2/C1=C\c1ccc([S+](C)[O-])cc1 (stereo unspecified)	9.5 µM	9.8 µM	7.4 µM	8.4 µM	8.3 µM	42.9%	72.4	–	10.4 µM	0.4	–
CC(C)Cc1ccc(C(C)C(=O)NCc2ccc(-n3[se]c4ccccc4c3=O)cc2)cc1 (stereo unspecified)	7.5 µM	10.4 µM	12.4 µM	9.3 µM	8.1 µM	42.6%	106	Active	17.2 µM	0.4	–
O=C1O[C@H]([C@@H](O)CO)C(O)=C1O	–	–	–	–	–	97.2%	292	–	–	–	–
COc1ccc2c(c1)c(CC(=O)NCCn1[se]c3ccccc3c1=O)c(C)n2C(=O)c1ccc(Cl)cc1	17.4 µM	14.3 µM	10.3 µM	13.6 µM	11.2 µM	27.3%	92.4	Active	24.5 µM	0.3	–
